{"source": "ChEMBL document CHEMBL5543124", "about": "“Lead Compound Development of SRC-3 Inhibitors with Improved Pharmacokinetic Properties and Anticancer Efficacy” (J Med Chem, 2024)", "key": {"[1]": {"experiment": "Cytotoxicity against CD-1 mouse Primary hepatocyte assessed as inhibition of cell growth incubated for 72 hrs by MTT assay", "type": "toxicity, cell-based", "settings": "primary hepatocytes"}, "[2]": {"experiment": "Half life in CD-1 mouse at 1 mg/kg,iv administration measured upto 48 hrs by LC-MS/MS analysis", "type": "ADME, organism-based", "settings": "in vivo", "in_short": "(§1)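 Single intravenous bolus in ICR male mice (n = 3, 6 weeks); dosing solution 0.5 mg/mL in 20% DMSO, 16% PEG, 4% dextrose in PBS. Tail-vein blood (10 μL) taken at 2, 5, 15, 30 min and 1, 2, 4, 8, 24, 48 h. Plasma quantified by LC-MS/MS against a 0.5–1000 ng/mL calibration; parameters from non-compartmental analysis.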"}, "[3]": {"experiment": "Tmax in CD-1 mouse at 1 mg/kg,iv administration measured upto 48 hrs by LC-MS/MS analysis", "type": "ADME, organism-based", "settings": "in vivo", "in_short": "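Male ICR mice (n=3, 6 weeks) given 1 mg/kg i.v. from a 0.5 mg/mL solution in 20% DMSO/16% PEG/4% dextrose in PBS. Tail-vein blood (10 μL) drawn at 2, 5, 15 and 30 min and at 1, 2, 4, 8, 24 and 48 h. Plasma quantified by LC-MS/MS against 0.5–1000 ng/mL calibration standards with QC samples. Parameters from non-compartmental analysis.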"}, "[4]": {"experiment": "Cmax in CD-1 mouse at 1 mg/kg,iv administration measured upto 48 hrs by LC-MS/MS analysis", "type": "ADME, organism-based", "settings": "in vivo", "in_short": "as §1"}, "[5]": {"experiment": "AUC (0 to t) in CD-1 mouse at 1 mg/kg,iv administration measured upto 48 hrs by LC-MS/MS analysis", "type": "ADME, organism-based", "settings": "in vivo", "in_short": "as §1"}, "[6]": {"experiment": "Clearance in CD-1 mouse at 1 mg/kg,iv administration measured upto 48 hrs by LC-MS/MS analysis", "type": "ADME, organism-based", "settings": "in vivo", "in_short": "as §1"}, "[7]": {"experiment": "Half life in CD-1 mouse at 10 mg/kg,po administration measured upto 48 hrs by LC-MS/MS analysis", "type": "ADME, organism-based", "settings": "in vivo", "in_short": "(§2)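 Oral gavage in ICR male mice (n = 3); dosing solution 1 mg/mL in 20% DMSO, 16% PEG, 4% dextrose in PBS. Tail-vein blood (10 μL) taken at 15, 30 min and 1, 2, 4, 8, 24, 48 h. Plasma quantified by LC-MS/MS against a 0.5–1000 ng/mL calibration; parameters from a non-compartmental extravascular model.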"}, "[8]": {"experiment": "Tmax in CD-1 mouse at 10 mg/kg,po administration measured upto 48 hrs by LC-MS/MS analysis", "type": "ADME, organism-based", "settings": "in vivo", "in_short": "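Male ICR mice (n=3) dosed by oral gavage at 10 mg/kg from a 1 mg/mL solution in 20% DMSO/16% PEG/4% dextrose in PBS. Tail-vein blood (10 μL) drawn at 15 and 30 min and at 1, 2, 4, 8, 24 and 48 h. Plasma quantified by LC-MS/MS against calibration standards. Parameters from non-compartmental extravascular model.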"}, "[9]": {"experiment": "Cmax in CD-1 mouse at 10 mg/kg,po administration measured upto 48 hrs by LC-MS/MS analysis", "type": "ADME, organism-based", "settings": "in vivo", "in_short": "as §2"}, "[10]": {"experiment": "AUC (0 to t) in CD-1 mouse at 10 mg/kg,po administration measured upto 48 hrs by LC-MS/MS analysis", "type": "ADME, organism-based", "settings": "in vivo", "in_short": "as §2"}, "[11]": {"experiment": "Oral bioavailability in CD-1 mouse at 10 mg/kg administration measured upto 48 hrs by LC-MS/MS analysis", "type": "ADME, organism-based", "settings": "in vivo"}, "[12]": {"target": "Prostaglandin G/H synthase 1 (Homo sapiens, UniProt P23219)", "sequence (P23219 whole entry)": "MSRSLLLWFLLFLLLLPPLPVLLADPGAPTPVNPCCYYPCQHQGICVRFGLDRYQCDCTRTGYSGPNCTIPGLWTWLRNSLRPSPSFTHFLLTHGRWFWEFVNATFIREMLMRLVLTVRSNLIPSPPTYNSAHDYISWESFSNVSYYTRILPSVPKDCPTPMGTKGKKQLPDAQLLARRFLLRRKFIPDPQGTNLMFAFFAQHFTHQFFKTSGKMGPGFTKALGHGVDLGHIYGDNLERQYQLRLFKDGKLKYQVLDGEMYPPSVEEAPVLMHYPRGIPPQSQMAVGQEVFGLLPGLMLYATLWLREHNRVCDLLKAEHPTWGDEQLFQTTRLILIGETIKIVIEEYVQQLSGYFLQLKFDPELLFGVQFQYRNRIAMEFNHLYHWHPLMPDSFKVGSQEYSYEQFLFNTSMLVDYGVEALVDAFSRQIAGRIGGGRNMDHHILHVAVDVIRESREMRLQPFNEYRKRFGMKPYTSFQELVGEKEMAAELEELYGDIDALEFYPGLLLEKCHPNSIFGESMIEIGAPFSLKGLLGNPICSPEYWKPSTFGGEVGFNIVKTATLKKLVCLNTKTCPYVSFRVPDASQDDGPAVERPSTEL", "experiment": "Inhibition of COX1 (unknown origin)", "type": "toxicity", "in_short": "(§3)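 Tested in a commercial off-target safety screening panel of 78 targets. Values reported as RC50, taken as IC50 except for agonist mode, where RC50 is EC50.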"}, "[13]": {"target": "T1, Prostaglandin G/H synthase 2 (Homo sapiens, UniProt P35354)", "T1 sequence (P35354 whole entry)": "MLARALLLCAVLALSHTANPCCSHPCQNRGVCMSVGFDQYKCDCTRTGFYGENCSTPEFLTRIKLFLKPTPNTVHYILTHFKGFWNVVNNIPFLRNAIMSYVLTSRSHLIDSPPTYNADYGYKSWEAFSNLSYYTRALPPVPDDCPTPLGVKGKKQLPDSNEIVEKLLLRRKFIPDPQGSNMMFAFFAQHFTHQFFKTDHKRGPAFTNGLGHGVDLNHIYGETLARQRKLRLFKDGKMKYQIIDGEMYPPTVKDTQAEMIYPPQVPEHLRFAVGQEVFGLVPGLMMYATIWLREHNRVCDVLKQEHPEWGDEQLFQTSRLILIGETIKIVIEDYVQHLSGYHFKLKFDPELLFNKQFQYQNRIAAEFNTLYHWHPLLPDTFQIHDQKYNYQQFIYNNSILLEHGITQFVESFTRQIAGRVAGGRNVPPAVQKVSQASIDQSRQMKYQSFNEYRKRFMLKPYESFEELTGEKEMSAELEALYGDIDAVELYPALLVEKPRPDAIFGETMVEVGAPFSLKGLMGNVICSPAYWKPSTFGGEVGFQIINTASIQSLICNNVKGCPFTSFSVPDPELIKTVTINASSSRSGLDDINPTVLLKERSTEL", "experiment": "Inhibition of COX2 (unknown origin)", "type": "toxicity", "in_short": "as §3"}, "[14]": {"target": "Voltage-gated inwardly rectifying potassium channel KCNH2 (Homo sapiens, UniProt Q12809)", "sequence (Q12809 whole entry)": "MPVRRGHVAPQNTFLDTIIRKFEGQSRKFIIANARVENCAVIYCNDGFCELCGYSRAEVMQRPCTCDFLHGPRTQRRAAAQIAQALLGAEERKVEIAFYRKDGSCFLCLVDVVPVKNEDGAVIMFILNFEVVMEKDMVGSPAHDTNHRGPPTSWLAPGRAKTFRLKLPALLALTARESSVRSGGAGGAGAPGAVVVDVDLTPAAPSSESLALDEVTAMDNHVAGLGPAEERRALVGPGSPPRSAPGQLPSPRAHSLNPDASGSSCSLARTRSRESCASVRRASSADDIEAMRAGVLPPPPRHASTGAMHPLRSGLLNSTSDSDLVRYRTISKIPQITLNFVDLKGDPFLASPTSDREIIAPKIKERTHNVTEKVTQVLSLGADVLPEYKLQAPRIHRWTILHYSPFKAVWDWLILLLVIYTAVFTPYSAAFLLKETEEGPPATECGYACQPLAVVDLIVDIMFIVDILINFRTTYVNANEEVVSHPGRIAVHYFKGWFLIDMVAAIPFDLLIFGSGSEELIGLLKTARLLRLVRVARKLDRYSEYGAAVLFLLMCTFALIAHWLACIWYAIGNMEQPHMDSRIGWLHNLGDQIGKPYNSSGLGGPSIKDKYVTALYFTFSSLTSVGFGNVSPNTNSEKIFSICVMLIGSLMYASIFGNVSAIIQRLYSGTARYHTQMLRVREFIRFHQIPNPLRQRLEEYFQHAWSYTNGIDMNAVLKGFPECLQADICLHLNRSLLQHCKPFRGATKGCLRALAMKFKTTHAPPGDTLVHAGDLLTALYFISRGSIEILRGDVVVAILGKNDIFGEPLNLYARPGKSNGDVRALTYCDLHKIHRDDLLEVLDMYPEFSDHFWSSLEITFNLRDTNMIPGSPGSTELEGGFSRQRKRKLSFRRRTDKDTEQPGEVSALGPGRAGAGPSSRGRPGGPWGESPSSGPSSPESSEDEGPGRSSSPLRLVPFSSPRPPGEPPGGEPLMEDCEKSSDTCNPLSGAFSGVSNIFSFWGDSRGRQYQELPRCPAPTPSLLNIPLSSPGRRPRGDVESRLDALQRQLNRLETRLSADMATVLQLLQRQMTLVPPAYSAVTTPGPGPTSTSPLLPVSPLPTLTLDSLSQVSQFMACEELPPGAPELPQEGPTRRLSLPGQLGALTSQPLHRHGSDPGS", "experiment": "Inhibition of hERG transfected in HEK293 cells by patch clamp assay", "type": "toxicity, cell-based"}, "[15]": {"target": "hERG (KCNH2) (Homo sapiens, UniProt Q12809)", "sequence (Q12809 whole entry)": "as above", "experiment": "Inhibition of hERG transfected in HEK293 cells at 30 uM by patch clamp assay relative to control", "type": "toxicity, cell-based", "settings": "HEK293 cells transfected with hERG"}, "[16]": {"experiment": "Half life in human liver microsomes at 1 uM incubated for 30 mins in presence of NADPH by LC-MS/MS analysis", "type": "ADME, Microsome", "settings": "0.5 h", "in_short": "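Human liver microsomes (1 mg/mL final) in 100 mM phosphate buffer with or without NADPH; compound at 1 μM final, 37 °C. Samples taken at 0, 5, 10, 20, 30 min (0 and 30 min without NADPH), quenched with cold acetonitrile containing internal standards, analysed by LC-MS/MS; verapamil as control.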"}, "[17]": {"experiment": "Drug concentration in CD-1 mouse plasma at 37.7 micromol/kg,ip administration measured after 22 hrs by LC-MS/MS analysis", "type": "ADME, cell-free", "settings": "dose 37.7 µmol/kg", "in_short": "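Female CD-1 mice (n = 3) dosed ip at 37.7 μmol/kg. Blood (20 μL) taken at 0.25, 5 and 22 h, processed to plasma, and drug quantified by LC-MS/MS.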"}, "[18]": {"experiment": "Stability in human plasma incubated upto 150 mins", "type": "ADME, cell-free", "settings": "2.5 h"}, "[19]": {"experiment": "Toxicity in mouse assessed as mild stress at 100 mg/kg,po administration for 4 weeks", "type": "organism-based", "settings": "in vivo, 672 h", "in_short": "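Mice dosed orally at up to 100 mg/kg, the highest dose tested. Observed for signs of stress.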"}, "[20]": {"experiment": "Toxicity in mouse assessed as body weight loss at 50 mg/kg,po administration for 4 weeks", "type": "organism-based", "settings": "in vivo, 672 h", "in_short": "(§4)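 Mice dosed orally once daily at 50 or 100 mg/kg for 4 weeks. Body weight monitored throughout.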"}, "[21]": {"experiment": "Toxicity in mouse assessed as body weight loss at 100 mg/kg,po administration for 4 weeks", "type": "organism-based", "settings": "in vivo, 672 h", "in_short": "as §4"}, "[22]": {"experiment": "Stability in CD-1 mouse plasma at 37.7 micromol/kg,ip administration measured after 22 hrs by LC-MS/MS analysis", "type": "ADME, cell-free", "settings": "at 37.7 µmol/kg", "in_short": "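Female CD-1 mice (n=3) dosed i.p. at 37.7 μmol/kg (equimolar across compounds). Blood (20 μL) drawn at 0.25, 5 and 22 h and processed to plasma. Drug levels quantified by LC-MS/MS.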"}, "[23]": {"system": "CYP1A2", "experiment": "Stability in human liver microsomes assessed as CYP1A2-mediated drug metabolism incubated for 1 hr", "type": "ADME, Microsome", "settings": "read-out: Drug metabolism"}}, "note": "pIC50: −log10 of the molar value."}
{"smiles": "C/C(=N\\Nc1nc2cc(F)c(F)cc2n1C)c1ncccn1", "values": [{"measurement": "IC50 at 72 h", "setting": "[1]", "result": "> 1000", "unit": "nM"}, {"measurement": "t1/2", "setting": "[2]", "result": 195, "unit": "min"}, {"measurement": "Tmax", "setting": "[3]", "result": 1.98, "unit": "min"}, {"measurement": "Cmax", "setting": "[4]", "result": 552, "unit": "ng/mL"}, {"measurement": "AUCt", "setting": "[5]", "result": 87.6, "unit": "ng·h/mL"}, {"measurement": "clearance", "setting": "[6]", "result": 176, "unit": "mL/min/kg"}, {"measurement": "t1/2", "setting": "[7]", "result": 545, "unit": "min"}, {"measurement": "Tmax", "setting": "[8]", "result": 15, "unit": "min"}, {"measurement": "Cmax", "setting": "[9]", "result": 89, "unit": "ng/mL"}, {"measurement": "AUCt", "setting": "[10]", "result": 477, "unit": "ng·h/mL"}, {"measurement": "F", "setting": "[11]", "result": 54.4, "unit": "%"}, {"measurement": "pIC50", "setting": "[12]", "result": 5.54}, {"measurement": "pIC50", "setting": "[13]", "result": 5.62}, {"measurement": "pIC50", "setting": "[14]", "result": "< 4.52"}, {"measurement": "inhibition at 30 µM", "setting": "[15]", "result": "< 50", "unit": "%"}, {"measurement": "t1/2", "setting": "[16]", "result": 3.71, "unit": "min"}, {"measurement": "concentration at 22 h", "setting": "[17]", "result": 117, "unit": "nM"}, {"measurement": "Stability", "setting": "[18]", "result": "Stable"}, {"measurement": "Activity", "setting": "[19]", "result": "Non-Toxic"}, {"measurement": "Activity", "setting": "[20]", "result": "Non-Toxic"}, {"measurement": "Activity", "setting": "[21]", "result": "Non-Toxic"}, {"measurement": "Stability", "setting": "[22]", "result": "Stable"}, {"measurement": "metabolised at 1 h", "setting": "[23]", "result": 98, "unit": "%"}]}
